Calls of active or inactive are those of the source. The calls are words filed in the database; no cut-off is given here.
Legend:
[1] = biological target: Human immunodeficiency virus type 1 reverse transcriptase (Human immunodeficiency virus 1, UniProt Q72547); assay: Non-competitive inhibition of wild type HIV1 reverse transcriptase p66/p51 after 30 mins by liquid scintillation counting
[2] = Selectivity index, ratio of CC50 for human MT4 cells to EC50 for HIV1 3B infected in human MT4 cells; type: toxicity, cell-based; settings: MT4 cells (uninfected for CC50; HIV-1 3B infected for EC50)
MT4 = assay: Cytotoxicity against human MT4 cells after 4 days by MTT assay; type: cell-based; settings: mt4, 96 h
[3] = tested on: Human immunodeficiency virus 1; assay: Antiviral activity against HIV1 3B infected in human MT4 cells assessed as inhibition of virus-induced cytopathic effect after 4 days by MTT assay; type: functional, organism-based; settings: Human immunodeficiency virus 1, 3B, MT4, 96 h
Method in brief: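 HIV-1 in MT-4 cells at 1 × 10^5 cells/ml, infected at MOI 0.02 (virus stock titrated as CCID50), then plated immediately onto varying compound concentrations. After 4 days at 37 °C, viable cells counted by MTT.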

Human alphaherpesvirus 3 = assay: Antiviral activity against Varicella zoster virus; type: functional, organism-based
Method in brief: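 VZV strain Oka and the TK− strain 07-1 were inoculated at 20 PFU onto confluent cell monolayers in the presence of varying compound concentrations. Plaque formation was recorded once complete in untreated infected controls.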

Punta Toro virus = assay: Antiviral activity against Punta Toro virus; type: functional, organism-based
Sindbis virus = assay: Antiviral activity against Sindbis virus; type: functional, organism-based
[4] = tested on: Mammalian orthoreovirus 1; assay: Antiviral activity against Reovirus 1; type: functional, organism-based
Human respirovirus 3 = assay: Antiviral activity against Parainfluenza virus 3; type: functional, organism-based
Influenza B virus = assay: Antiviral activity against influenza B virus; type: functional, organism-based
Influenza A virus [5] = assay: Antiviral activity against Influenza A virus H3N2; type: functional, organism-based
Influenza A virus [6] = assay: Antiviral activity against Influenza A virus H1N1; type: functional, organism-based
[7] = tested on: Respiratory syncytial virus; assay: Antiviral activity against Respiratory syncytial virus; type: functional, organism-based
Coxsackievirus B4 = assay: Antiviral activity against Coxsackievirus B4; type: functional, organism-based
[8] = tested on: Vesicular stomatitis virus; assay: Antiviral activity against Vesicular stomatitis virus; type: functional, organism-based
Vaccinia virus = assay: Antiviral activity against Vaccinia virus; type: functional, organism-based; settings: Orthopoxvirus vaccinia
Human alphaherpesvirus 2 = assay: Antiviral activity against Human herpesvirus 2; type: functional, organism-based
Method in brief: (§1)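 Confluent HEL, Vero, HeLa or MDCK monolayers (cell type per virus not specified) were inoculated with 100 CCID50 of virus, with a range of compound concentrations. Strains were HSV-1 KOS and TK− ACV-resistant KOS, HSV-2 Lyons and G, and HCMV AD-169 and Davis. Cytopathicity or plaques were scored once complete in untreated infected controls.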

Human alphaherpesvirus 1 = assay: Antiviral activity against Human herpesvirus 1; type: functional, organism-based; method in brief: as §1
Feline coronavirus = assay: Antiviral activity against Feline coronavirus; type: functional, organism-based
Human betaherpesvirus 5 [9] = assay: Antiviral activity against HCMV Davis; type: functional, organism-based; settings: Human betaherpesvirus 5, Davis; method in brief: as §1
Human betaherpesvirus 5 [10] = assay: Antiviral activity against HCMV AD169; type: functional, organism-based; settings: Human betaherpesvirus 5, AD169; method in brief: as §1

Structure (SMILES) | Ki [1] [µM] | selectivity ratio [2] | CC50 (MT4) [µM] | EC50 [3] [µM] | Activity (Human alphaherpesvirus 3) | Activity (Punta Toro virus) | Activity (Sindbis virus) | Activity [4] | Activity (Human respirovirus 3) | Activity (Influenza B virus) | Activity (Influenza A virus [5]) | Activity (Influenza A virus [6]) | Activity [7] | Activity (Coxsackievirus B4) | Activity [8] | Activity (Vaccinia virus) | Activity (Human alphaherpesvirus 2) | Activity (Human alphaherpesvirus 1) | Activity (Feline coronavirus) | other results
Cc1ccc(OCCn2ccc(=O)n(Cc3cc(C)ccc3C)c2=O)cc1 | 10 | > 66 | > 343 | 5.2 | inactive | inactive | inactive | inactive | inactive | inactive | inactive | inactive | inactive | inactive | inactive | inactive | inactive | inactive | inactive | 
O=c1ccn(C/C=C/c2ccccc2)c(=O)n1Cc1ccccc1 | 29 | 20 | 160 | 7.85 | inactive | inactive | inactive | inactive | inactive | inactive | inactive | inactive | inactive | inactive | inactive | inactive | inactive | inactive | inactive | 
O=c1ccn(C/C=C/c2ccccc2)c(=O)n1Cc1cc(F)cc(F)c1 | 12 | 4 | 31 | 8.4 | inactive | inactive | inactive | inactive | inactive | inactive | inactive | inactive | inactive | inactive | inactive | inactive | inactive | inactive | inactive | IC50 (Human betaherpesvirus 5 [9]): 45 µM; IC50 (Human betaherpesvirus 5 [10]): 37 µM
Cc1ccc(OCCn2ccc(=O)n(Cc3cccc(C)c3)c2=O)cc1 | 6.6 | ≥ 11 | ≥ 38 | 3.4 | inactive | inactive | inactive | inactive | inactive | inactive | inactive | inactive | inactive | inactive | inactive | inactive | inactive | inactive | inactive | 
Cc1ccc(OCCn2ccc(=O)n(Cc3ccccc3)c2=O)cc1 | 52 | 17 | 187 | 11 | inactive | inactive | inactive | inactive | inactive | inactive | inactive | inactive | inactive | inactive | inactive | inactive | inactive | inactive | inactive | 
Cc1ccc(OCCn2ccc(=O)n(C(C)c3ccccc3)c2=O)cc1 (configuration not stated) | 12 | 20 | 132 | 6.5 | inactive | inactive | inactive | inactive | inactive | inactive | inactive | inactive | inactive | inactive | inactive | inactive | inactive | inactive | inactive | 
Nc1ccn(C[C@@H](CO)OCP(=O)(O)O)c(=O)n1 [CIDOFOVIR] |  |  |  |  |  |  |  |  |  |  |  |  |  |  |  |  |  |  |  | IC50 (Human betaherpesvirus 5 [9]): 1 µM
